From PubChem
An excerpt weighted towards active compounds, which were near 1.9% of everything screened.
NPY1 pot ag: human NPY-Y1 potentiation or agonism, primary screen; P25929; NPY-Y1 expressing cells, potentiator/agonist activation; activation, % at 3.6 µM; actives 0.37% (n = 220,000); in the data active = activation above about 33%, passing the limit was not always enough;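 also: cells stimulated with NPY at EC10 then isoproterenol at EC100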
Target sequence (P25929 whole entry, looked up): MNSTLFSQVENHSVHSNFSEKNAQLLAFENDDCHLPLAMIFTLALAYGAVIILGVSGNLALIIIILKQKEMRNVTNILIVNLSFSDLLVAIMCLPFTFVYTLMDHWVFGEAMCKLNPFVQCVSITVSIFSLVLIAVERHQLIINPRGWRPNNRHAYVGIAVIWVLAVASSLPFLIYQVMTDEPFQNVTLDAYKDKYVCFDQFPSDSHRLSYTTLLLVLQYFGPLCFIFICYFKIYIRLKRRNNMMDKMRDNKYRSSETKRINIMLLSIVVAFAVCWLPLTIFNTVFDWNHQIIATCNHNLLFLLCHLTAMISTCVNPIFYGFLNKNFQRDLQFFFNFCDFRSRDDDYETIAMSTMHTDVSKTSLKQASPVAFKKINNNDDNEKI
NPY Y1 blocker: antagonists of human neuropeptide Y receptor Y1 | P25929 | AID 1040 | actives 1% (n = 200,000) | HEK293-CNG Y1 cells, membrane potential fluorescence; NPY at EC95, then isoproterenol | inhibition, % at 3.6 µM;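 active = inhibition above the campaign mean inhibition of all tested compounds plus 3 SD, cut at about 20% in these data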
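Material: HEK293 cells with Y1 receptor plus CNG channel; times: compound incubation 1 h at room temperature, readout 45 min post-stimulation; signal: fluorescence, membrane potential probe; read-out basis: fluorescence ratio normalized to % inhibition between controls; benchmarks: full-block control isoproterenol-only wells, zero-block control NPY plus isoproterenol wells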
NPY-Y2 antag: NPY-Y2 (human) receptor antagonism. P49146. NPY-Y2 expressing cells, antagonist mode. inhibition, % at 2.7 µM. actives 0.99% (n = 140,000). AID 793; in the data active = inhibition above about 17%
NPY2 pot ag: potentiates or activates human NPY-Y2 receptor. P49146. cells expressing NPY-Y2, potentiator/agonist read-out. activation, % at 3.6 µM. actives 0.45% (n = 220,000). AID 1359; in the data active = activation above about 27%;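 also: cells stimulated with NPY near EC25 plus isoproterenol at EC100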
Of the large screens only hits and unclear results are named; the others gave an inactive call.

CCc1cccc(NC(=O)c2ccc3c(=O)n4c(nc3c2)CCCCC4)c1	none (no result: NPY Y1 blocker, NPY-Y2 antag)
O=C(NC1CCCCCCC1)C1CCCN(S(=O)(=O)c2cnc[nH]2)C1 (centres undefined)	NPY2 pot ag 41.8
CCn1cc(CN2CCc3c([nH]c4ccccc34)C2c2cccc(OC)c2OC)c(C)n1 (centres undefined)	none (no result: NPY-Y2 antag)
COc1nc(-c2ccccc2)ccc1-c1noc(-c2ccco2)n1	none
CCc1cc(CNC(=O)CCc2nnc(CCCc3ccccc3)o2)on1	none (no result: NPY-Y2 antag)
Brc1ccc(Cn2c(-c3ccc(Br)o3)nc3ccccc32)o1	NPY Y1 blocker 29, NPY-Y2 antag 29
CCOc1ccccc1C(=O)Nc1ccccc1C(N)=O	none
CCOC(=O)c1cnc2ccc(OCC)cc2c1N1CCN(c2ccccc2)CC1	NPY Y1 blocker 29.3, NPY-Y2 antag 17.4
O=C(c1cc(-c2ccccc2O)on1)N1CCc2ccccc2C1	none
CNC(=S)NC1(C)CCS(=O)(=O)C1 (centres undefined)	none (no result: NPY Y1 blocker, NPY-Y2 antag)
CC1(C)CC(=O)C2=C(C1)NC1=C(C(=O)c3ccccc31)C2c1cc([N+](=O)[O-])ccc1O (centres undefined)	none (no result: NPY Y1 blocker, NPY-Y2 antag)
Cc1ccc(C2(c3ccc(C)cc3)CC2C(=O)Nc2ccc([N+](=O)[O-])cc2O)cc1 (centres undefined)	NPY2 pot ag 45.2
COc1ccc(CN(C(=O)c2nsc(Cl)c2Cl)C(C(=O)NC2CCCC2)c2ccc(OC)cc2)cc1 (centres undefined)	NPY Y1 blocker 33, NPY-Y2 antag 23
COc1ccccc1-n1c(=O)c(C#N)c(-c2ccc([N+](=O)[O-])cc2)c2cc(C(=O)c3ccccc3O)cnc21	NPY1 pot ag 73, NPY2 pot ag 49 (no result: NPY Y1 blocker, NPY-Y2 antag)
CC(C)c1ccc(NC(=O)C2CC(=O)Nc3nc4ccccc4n32)cc1 (centres undefined)	none (no result: NPY Y1 blocker, NPY-Y2 antag)
CC1CC(C)CN(C(=O)Cn2cc(C=O)c3ccccc32)C1 (centres undefined)	none (no result: NPY-Y2 antag)
Cc1cccc2nc(-c3ccccc3)nc(N[C@@H](CO)c3ccccc3)c12	none
Cc1ccc(C(=O)Nn2cnnc2)cc1[N+](=O)[O-]	NPY-Y2 antag 18
CC1CC(=O)NN=C1c1ccc(N(C)C)c([N+](=O)[O-])c1 (centres undefined)	NPY Y1 blocker 78, NPY-Y2 antag 94
COc1ccc2[nH]cc(C(=O)CNc3nc(C)cs3)c2c1	NPY1 pot ag 48, NPY2 pot ag 39
COC(=O)[C@@]1(Cc2ccc(OC)cc2)[C@H]2c3cc(C(=O)N4CCCC4)n(Cc4ccc(C)o4)c3C[C@H]2CN1C(=O)c1ccccc1	NPY Y1 blocker 32, NPY-Y2 antag 23
O=C(/C=C/c1ccc(Cl)cc1)N1CCN(c2ccc(Cl)cc2[N+](=O)[O-])CC1	NPY Y1 blocker 21
CCOc1ccc(-n2c(=O)c3sccc3n(Cc3ccc(C)cc3)c2=O)cc1	none (no result: NPY-Y2 antag)
S=C1SCN(Cc2cccnc2)CN1Cc1cccnc1	none (no result: NPY Y1 blocker, NPY-Y2 antag)
CCC(=O)NC(=S)Nc1ccc(-c2nc3ccc(C)cc3s2)cc1	none
COc1ccc(CC(=O)N2CCN(c3ccc(C4=NNC(=O)CC4C)cc3)CC2)cc1 (centres undefined)	NPY Y1 blocker 79, NPY-Y2 antag 83
CCC(C)NC(=O)CC(NS(=O)(=O)c1ccc(NC(C)=O)cc1)C(C)C (centres undefined)	none (no result: NPY-Y2 antag)
O=C(CC1C(=O)N(c2ccc(Cl)cc2)C(=S)N1CCc1ccncc1)Nc1ccc(F)cc1 (centres undefined)	NPY1 pot ag 61, NPY2 pot ag 52
C/C(=N\Nc1ccc2nncn2n1)c1cccs1	none (no result: NPY Y1 blocker, NPY-Y2 antag)
CC1CCN(c2nc(CN3CCCCC3)nc3scc(-c4ccccc4)c23)CC1	NPY Y1 blocker 41, NPY-Y2 antag 47
CC(C)(C)c1nn(-c2ccccc2)c2[nH]c(=O)c(CNc3ccc4c(c3)OCCO4)cc12	NPY1 pot ag 54, NPY2 pot ag 39
CC(C)NCC(O)COc1ccc2c(c1)CCC2 (centres undefined)	NPY1 pot ag 105, NPY2 pot ag 96
CCOC(=O)c1c(C)oc2ccc(O)c(CN3CCCCC3)c12	NPY Y1 blocker 27, NPY-Y2 antag 22
Cc1ccc2c(c1C)NC(=O)C21N2CCCC2C(C(=O)c2ccc3ccccc3c2)C12C(=O)Nc1ccccc12 (centres undefined)	none (no result: NPY Y1 blocker, NPY-Y2 antag)
Cc1ccc(NC(=O)CCC(=O)OCC(=O)c2ccc(Oc3ccc([N+](=O)[O-])cc3)cc2)cc1C	none
CCOc1ccc(-c2cc(C(=O)Nc3ccc4c(c3)OCCO4)c3ccccc3n2)cc1	NPY Y1 blocker 27
COc1cccc(-c2[nH]nc3c2C(c2ccc(C)o2)C(C#N)=C(N)O3)c1 (centres undefined)	NPY Y1 blocker 29, NPY-Y2 antag 21
Cc1ccc(C(=O)NC2CCc3ccccc3C2=O)cc1 (centres undefined)	none (no result: NPY-Y2 antag)
O=C(Nc1cc(Cl)cc(Cl)c1)c1ccc(Cn2c(=O)[nH]c3ccsc3c2=O)cc1	NPY1 pot ag 46
COCC(=O)Nc1nc2ccccc2s1	NPY1 pot ag 108, NPY2 pot ag 64
COc1ccc(C2=Nc3ccc(C)cc3C(c3ccccc3)N2CC(=O)NN)cc1 (centres undefined)	none (no result: NPY-Y2 antag)
COc1ccc(C(=O)NN/C(=N/S(=O)(=O)c2ccc(C)cc2)c2ccccc2)cc1	none (no result: NPY Y1 blocker, NPY-Y2 antag)
COCCn1c(=O)[nH]c2cc(C(=O)NCC3CCCO3)ccc2c1=O (centres undefined)	NPY1 pot ag 74
COCCOC(=O)c1c(C)oc2ccc(NS(=O)(=O)c3ccccc3)cc12	none
Cc1cc(S(=O)(=O)N2CCN(c3ccccc3C)CC2)ccc1F	none
CC1CCN(CCCOc2ccc(OCc3ccccc3)cc2)CC1	NPY Y1 blocker 24, NPY-Y2 antag 22
COc1ccccc1CNc1nc2ccccc2n1CCN1CCCCC1	NPY Y1 blocker 22.6, NPY-Y2 antag 20.7
CC(C)(C)n1nnnc1C(c1ccccn1)N(Cc1ccccc1)Cc1ccc(Cl)cc1 (centres undefined)	none
COc1cc2c(cc1OC)-c1cc(NC3CCCCCCC3)nc(=O)n1CC2	NPY Y1 blocker 64.1, NPY-Y2 antag 72.4
COc1ccc(N2CCN(C(=O)CSc3nnc(-c4cc5ccccc5cc4O)n3C)CC2)cc1	NPY1 pot ag 86, NPY2 pot ag 92
COc1ccccc1N1CCN(c2nc(C)nc3c2oc2ccccc23)CC1	NPY Y1 blocker 32, NPY-Y2 antag 20
Cn1c(/C=N/Nc2nc3ccccc3[nH]2)nc2ccccc21	none (no result: NPY-Y2 antag)
O=[N+]([O-])c1cc(Cl)ccc1N1CCN(c2cccc(C(F)(F)F)c2)CC1	NPY Y1 blocker 20.1, NPY-Y2 antag 20.5
CCCOCCOC(=O)c1[nH]c2c(c1C)C(=O)CC(c1cc(OC)ccc1OC)C2 (centres undefined)	NPY Y1 blocker 34.5, NPY-Y2 antag 30.9
CCC(C)OC(=O)C[N+](C)(C)CCOC1CC2CCC1(C)C2(C)C (centres undefined)	NPY Y1 blocker 21 (no result: NPY-Y2 antag)
O=C(CSc1nc2ccccc2c(=O)n1Cc1ccc(Cl)cc1)NCc1cccs1	none
COc1ccc(-n2cnnc2SCC(=O)N2CCN(c3ccccc3)CC2)cc1	none
COc1ccc(NS(=O)(=O)c2ccc(OC)c(OC)c2)cc1OC	none
Cc1nc2sc3c(c2c(=O)n1/N=C/c1ccco1)CCCC3	NPY1 pot ag 104.4, NPY2 pot ag 103.4
COc1cc2c(cc1OC)-c1cc(NC3CCCCC3)nc(=O)n1CC2	NPY Y1 blocker 32.5
